In brackets after ≈: the same amount, converted by molar mass.
What was measured:
E. coli 6881 = test: Minimum inhibitory concentration; format: cell-based
Summary of the method: (§1)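 Broth microdilution in Mueller Hinton Broth per CLSI. Inoculum was pre-incubated in TSB at 30°C to 0.5 McFarland. Amoxicillin, ampicillin, cefotaxime and gentamicin were tested over 0.5–1024 µg.mL−1, alone or with test compound at 128 µg.mL−1. Each set was repeated three times.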

E. coli 2101123 = test: Minimum inhibitory concentration; format: cell-based
Summary of the method: as §1

E. coli 1812446 = test: Minimum inhibitory concentration; format: cell-based
Summary of the method: as §1

P. aeruginosa 6817 = test: Minimum inhibitory concentration; format: cell-based
Summary of the method: as §1

B. cereus 6591 = test: Minimum inhibitory concentration; format: cell-based
Summary of the method: as §1

S. aureus 7314 = test: Minimum inhibitory concentration; format: cell-based
Summary of the method: as §1

S. aureus ATCC33591 = test: Minimum inhibitory concentration; format: cell-based
Summary of the method: as §1

E. coli (TEM-1) = test: Minimum inhibitory concentration; format: cell-based
Summary of the method: as §1

S. aureus (ATCC33591) = test: Murine non-lethal Staphylococcus aureus infection model; format: in vivo, C57BL/6 mice; conditions: S. aureus infected mice
Summary of the method: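 C57BL/6 mice (18–22 g, n = 6/group) got i.p. 100 µL of S. aureus ATCC33591 at 2 × 10^5 CFU.mL−1. After 1 h, penicillin or ampicillin (100 or 200 mg.kg−1) or cefotaxime (35 mg.kg−1) was given i.p. at 12, 24, 48 and 72 h over 7 days. Day-7 blood and peritoneal fluid were serially diluted, plated in triplicate on mannitol salt agar, and counted as CFU.mL−1.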

RAW 264.7 cells = test: MTT cell viability assay; format: cell-based, murine; conditions: RAW 264.7 monocytes; 24 h
Summary of the method: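 RAW 264.7 cells kept in DMEM with 4 mM L-glutamine, 10% FCS, 2 mM nonessential amino acids and penicillin/streptomycin at 37°C, 5% CO2. Cells were exposed 24 h to test compound or antibiotics, free or combined. Viability was read by MTT (reagent 5 mg.mL−1 in PBS) in three replicates, as % of PBS (pH 7.4) control; mastoparan-L (1–100 μg.mL−1) was the positive control.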

[1] = test system: E. coli 1812446 clinical strain; test: Murine non-lethal Escherichia coli infection model; format: in vivo, C57BL/6 mice; conditions: E. coli infected mice
Summary of the method: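 C57BL/6 mice (18–22 g, n = 6/group) got i.p. 200 μl holding 2.5 × 10^8 CFU of E. coli 1812446. One hour later they were treated i.p. with penicillin or ampicillin (100 or 200 mg.kg−1) or gentamicin (10 mg.kg−1), at 12, 24, 48 and 72 h over 7 days. On day 7, blood and peritoneal fluid were serially diluted and plated in triplicate on Mueller Hinton agar at 37°C overnight. Detection limit was 100 CFU.ml−1.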

[2] = E. coli 6881, in the presence of dBLIP1 (128 µg.mL^−1)
[3] = E. coli 6881, in the presence of dBLIP2 (128 µg.mL^−1)
[4] = E. coli 2101123, in the presence of dBLIP1 (128 µg.mL^−1)
[5] = E. coli 2101123, in the presence of dBLIP2 (128 µg.mL^−1)
[6] = E. coli 1812446, in the presence of dBLIP1 (128 µg.mL^−1)
[7] = E. coli 1812446, in the presence of dBLIP2 (128 µg.mL^−1)
[8] = P. aeruginosa 6817, in the presence of dBLIP1 (128 µg.mL^−1)
[9] = P. aeruginosa 6817, in the presence of dBLIP2 (128 µg.mL^−1)
[10] = B. cereus 6591, in the presence of dBLIP1 (128 µg.mL^−1)
[11] = B. cereus 6591, in the presence of dBLIP2 (128 µg.mL^−1)
[12] = S. aureus 7314, in the presence of dBLIP1 (128 µg.mL^−1)
[13] = S. aureus 7314, in the presence of dBLIP2 (128 µg.mL^−1)
[14] = S. aureus ATCC33591, in the presence of dBLIP1 (128 µg.mL^−1)
[15] = S. aureus ATCC33591, in the presence of dBLIP2 (128 µg.mL^−1)
[16] = Staphylococcus aureus, ATCC33591
[17] = E. coli (TEM-1), in the presence of dBLIP1 (128 µg.mL^−1)
[18] = E. coli (TEM-1), in the presence of dBLIP2 (128 µg.mL^−1)

Compound `CO/N=C(\C(=O)N[C@@H]1C(=O)N2C(C(=O)O)=C(COC(C)=O)CS[C@H]12)c1csc(N)n1` [CTX, Cefotaxime] has an MIC (E. coli 6881; [2]) of 8 µg/mL, an MIC (E. coli 6881; [3]) of 8 µg/mL and an MIC (E. coli 6881; Escherichia coli, 6881) of 64 µg/mL (≈ 141 µM). The MIC (E. coli 2101123; [4]) was 8 µg/mL, the MIC (E. coli 2101123; [5]) was 8 µg/mL and the MIC (E. coli 2101123; Escherichia coli, 2101123) was 128 µg/mL (≈ 281 µM). The MIC (E. coli 1812446; [6]) was 16 µg/mL, the MIC (E. coli 1812446; [7]) was 16 µg/mL and the MIC (E. coli 1812446; Escherichia coli, 1812446) was 256 µg/mL (≈ 562 µM). The MIC (P. aeruginosa 6817; [8]) was 8 µg/mL, the MIC (P. aeruginosa 6817; [9]) was 8 µg/mL and the MIC (P. aeruginosa 6817; Pseudomonas aeruginosa, 6817) was 64 µg/mL (≈ 141 µM). The MIC (B. cereus 6591; [10]) was 8 µg/mL, the MIC (B. cereus 6591; [11]) was 8 µg/mL and the MIC (B. cereus 6591; Bacillus cereus, 6591) was 64 µg/mL (≈ 141 µM). For the same compound, the MIC (S. aureus 7314; [12]) was 8 µg/mL, the MIC (S. aureus 7314; [13]) was 8 µg/mL and the MIC (S. aureus 7314; Staphylococcus aureus, 7314) was 128 µg/mL (≈ 281 µM). It also gave an MIC (S. aureus ATCC33591; [14]) of 8 µg/mL, an MIC (S. aureus ATCC33591; [15]) of 8 µg/mL and an MIC (S. aureus ATCC33591; [16]) of 128 µg/mL (≈ 281 µM). The MIC (E. coli (TEM-1); [17]) was 4 µg/mL, the MIC (E. coli (TEM-1); [18]) was 4 µg/mL and the MIC (E. coli (TEM-1); Escherichia coli) was 32 µg/mL (≈ 70.3 µM). For the same compound, the “CFU, antibiotic alone” value (S. aureus (ATCC33591); cefotaxime 35 mg.kg^−1 i.p.) was “efficient reduction in CFU”.
`CC1(C)S[C@@H]2[C@H](NC(=O)[C@H](N)c3ccc(O)cc3)C(=O)N2[C@H]1C(=O)O` [AMX, Amoxicillin] was tested, and the MIC (E. coli 6881; [2]) was 32 µg/mL, the MIC (E. coli 6881; [3]) was 16 µg/mL and the MIC (E. coli 6881; Escherichia coli, 6881) was 128 µg/mL (≈ 350 µM). It also gave an MIC (E. coli 2101123; [4]) of 8 µg/mL, an MIC (E. coli 2101123; [5]) of 8 µg/mL and an MIC (E. coli 2101123; Escherichia coli, 2101123) of 256 µg/mL (≈ 701 µM). The MIC (E. coli 1812446; [6]) was 16 µg/mL, the MIC (E. coli 1812446; [7]) was 16 µg/mL and the MIC (E. coli 1812446; Escherichia coli, 1812446) was 256 µg/mL (≈ 701 µM). For the same compound, the MIC (P. aeruginosa 6817; [8]) was 32 µg/mL, the MIC (P. aeruginosa 6817; [9]) was 16 µg/mL and the MIC (P. aeruginosa 6817; Pseudomonas aeruginosa, 6817) was 512 µg/mL (≈ 1400 µM). For the same compound, the MIC (B. cereus 6591; [10]) was 8 µg/mL, the MIC (B. cereus 6591; [11]) was 8 µg/mL and the MIC (B. cereus 6591; Bacillus cereus, 6591) was 256 µg/mL (≈ 701 µM). The MIC (S. aureus 7314; [12]) was 32 µg/mL, the MIC (S. aureus 7314; [13]) was 16 µg/mL and the MIC (S. aureus 7314; Staphylococcus aureus, 7314) was 512 µg/mL (≈ 1400 µM). The MIC (S. aureus ATCC33591; [14]) was 32 µg/mL, the MIC (S. aureus ATCC33591; [15]) was 32 µg/mL and the MIC (S. aureus ATCC33591; [16]) was 512 µg/mL (≈ 1400 µM). For the same compound, the MIC (E. coli (TEM-1); Escherichia coli) was 128 µg/mL (≈ 350 µM).
`CC1(C)S[C@@H]2[C@H](NC(=O)Cc3ccccc3)C(=O)N2[C@H]1C(=O)O` [Penicillin G] was tested, and the “cytotoxic activity against RAW 264.7 (MTT cell viability)” value (from here on “cytotoxic activity”) (RAW 264.7 cells) was 150 µg/mL.
`CNC(C)C1CCC(N)C(OC2C(N)CC(N)C(OC3OCC(C)(O)C(NC)C3O)C2O)O1` (centres unmarked) [GEN, Gentamicin] was tested, and the MIC (E. coli 6881; [2]) was 4 µg/mL, the MIC (E. coli 6881; [3]) was 4 µg/mL and the MIC (E. coli 6881; Escherichia coli, 6881) was 32 µg/mL (≈ 67 µM). The MIC (E. coli 2101123; [4]) was 128 µg/mL, the MIC (E. coli 2101123; [5]) was 128 µg/mL and the MIC (E. coli 2101123; Escherichia coli, 2101123) was 256 µg/mL (≈ 536 µM). For the same compound, the MIC (E. coli 1812446; [6]) was 128 µg/mL, the MIC (E. coli 1812446; [7]) was 128 µg/mL and the MIC (E. coli 1812446; Escherichia coli, 1812446) was 512 µg/mL (≈ 1070 µM). The MIC (P. aeruginosa 6817; [8]) was 8 µg/mL, the MIC (P. aeruginosa 6817; [9]) was 8 µg/mL and the MIC (P. aeruginosa 6817; Pseudomonas aeruginosa, 6817) was 32 µg/mL (≈ 67 µM). For the same compound, the MIC (B. cereus 6591; [10]) was 4 µg/mL, the MIC (B. cereus 6591; [11]) was 4 µg/mL and the MIC (B. cereus 6591; Bacillus cereus, 6591) was 32 µg/mL (≈ 67 µM). The MIC (S. aureus 7314; [12]) was 8 µg/mL, the MIC (S. aureus 7314; [13]) was 8 µg/mL and the MIC (S. aureus 7314; Staphylococcus aureus, 7314) was 64 µg/mL (≈ 134 µM). The MIC (S. aureus ATCC33591; [14]) was 8 µg/mL, the MIC (S. aureus ATCC33591; [15]) was 8 µg/mL and the MIC (S. aureus ATCC33591; [16]) was 64 µg/mL (≈ 134 µM). It also gave an MIC (E. coli (TEM-1); [17]) of 4 µg/mL, an MIC (E. coli (TEM-1); [18]) of 4 µg/mL and an MIC (E. coli (TEM-1); Escherichia coli) of 32 µg/mL (≈ 67 µM). For the same compound, the “cytotoxic activity” value (RAW 264.7 cells) was 150 µg/mL and the “CFU, antibiotic alone” value ([1]; gentamicin 10 mg.kg^−1 i.p.) was “efficient CFU decline”.
`CC1(C)S[C@@H]2[C@H](NC(=O)[C@H](N)c3ccccc3)C(=O)N2[C@H]1C(=O)O` [AMP, Ampicillin] was tested, and the MIC (E. coli 6881; [2]) was 32 µg/mL, the MIC (E. coli 6881; [3]) was 32 µg/mL and the MIC (E. coli 6881; Escherichia coli, 6881) was 128 µg/mL (≈ 366 µM). For the same compound, the MIC (E. coli 2101123; [4]) was 256 µg/mL, the MIC (E. coli 2101123; [5]) was 256 µg/mL and the MIC (E. coli 2101123; Escherichia coli, 2101123) was > 512 µg/mL. For the same compound, the MIC (E. coli 1812446; [6]) was 512 µg/mL, the MIC (E. coli 1812446; [7]) was 512 µg/mL and the MIC (E. coli 1812446; Escherichia coli, 1812446) was > 512 µg/mL. The MIC (P. aeruginosa 6817; [8]) was 32 µg/mL, the MIC (P. aeruginosa 6817; [9]) was 32 µg/mL and the MIC (P. aeruginosa 6817; Pseudomonas aeruginosa, 6817) was 512 µg/mL (≈ 1470 µM). The MIC (B. cereus 6591; [10]) was 16 µg/mL, the MIC (B. cereus 6591; [11]) was 8 µg/mL and the MIC (B. cereus 6591; Bacillus cereus, 6591) was 256 µg/mL (≈ 733 µM). It also gave an MIC (S. aureus 7314; [12]) of 32 µg/mL, an MIC (S. aureus 7314; [13]) of 32 µg/mL and an MIC (S. aureus 7314; Staphylococcus aureus, 7314) of 512 µg/mL (≈ 1470 µM). It also gave an MIC (S. aureus ATCC33591; [14]) of 128 µg/mL, an MIC (S. aureus ATCC33591; [15]) of 128 µg/mL and an MIC (S. aureus ATCC33591; [16]) of 512 µg/mL (≈ 1470 µM). For the same compound, the MIC (E. coli (TEM-1); Escherichia coli) was 1020 µg/mL (≈ 2930 µM), the “cytotoxic activity” value (RAW 264.7 cells) was 200 µg/mL and the “CFU, antibiotic alone” value (S. aureus (ATCC33591); 200 mg.kg^−1 i.p.) was “CFUs were slightly reduced”. The “CFU, antibiotic alone” value ([1]; 100 mg.kg^−1 i.p.) was “did not cause any bactericidal effect” and the “CFU, antibiotic alone” value ([1]; 200 mg.kg^−1 i.p.) was “a lower reduction in CFU”.
For Mastoparan-L, the “cytotoxic activity” value (RAW 264.7 cells) was 10 µg/mL.
